Sampled rows, rich in hits. Any-hit rate of the full collection: about 4.1%.
MC4R ag barr = agonists of human melanocortin 4 receptor (MC4R) beta-arrestin | P32245 | U2OS MC4R beta-arrestin complementation, luminescence; percent of melanotan II response, DMSO zero | activation, % at 8.9 µM | hit rate 0.98% among 360,000;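 active = activation above a per-plate cutoff, the mean activation of sample wells on that plate plus 3 SD, cut at about 8% in these data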
MPTP inh = permeability transition pore inhibition; isolated mouse mitochondria, Ca2+ swelling absorbance, 30 min; inhibition, % at 10 µM; hit rate 1.4% among 360,000; AID 602449;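 active = inhibition of 50% or more, scaled per plate between neutral and stimulator controls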
SMARCA2 act = increases SMARCA2 function in MMTV reporter cells; MG213 cells, MMTV-luciferase reporter, dexamethasone, overnight; hit rate 1% among 370,000; activation, % at 9.1 µM; in the data active = activation above about 7.8%
ATG4B inhibitor = ATG4B (human) cysteine protease inhibition. Q9Y4P1. ATG4B cleavage of LC3-PLA2, NBD-HPC fluorescence, 1 h. inhibition, % at 8.33 µM. hit rate 0.51% among 340,000; in the data active = inhibition above about 40%
MC4R antag cAMP = antagonists of human melanocortin 4 receptor (MC4R) | P32245 | MC4R-expressing cells, MTII-stimulated cAMP, LANCE TR-FRET | inhibition, % at 6.5 µM | hit rate 0.48% among 360,000;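 active = inhibition above its plate's cutoff, the mean of tested wells on that plate plus 3 SD, cut at about 29% in these data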
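system = U2OS cells with stable human MC4R expression | also added = Melanotan II challenge after compound preincubation | dosing = one concentration, 6.5 µM nominal | incubation = compound 30 min, challenge 1 h, detection 1 h | measured by = TR-FRET with Eu-cAMP and labeled anti-cAMP, 671 nm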
MC4R barr ag = human MC4R beta-arrestin agonism confirmation; shares compounds with MC4R ag barr; U2OS MC4R beta-arrestin recruitment, luminescence; scaled DMSO 0%, Melanotan II 100%; activation, % at 8.9 µM; hit rate 31% among 2,400;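 active = mean activation across replicates above the hit cutoff set in the earlier primary screen, cut at about 8% in these data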
MOR-DOR barr ag = activates mu-delta opioid heterodimer, MC4R agonist counter-screen; U2OS PathHunter beta-arrestin, beta-gal luminescence; percent of deltorphin B response, DMSO zero; activation, % at 9.2 µM; hit rate 5.8% among 2,400; shares compounds with MC4R ag barr;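 active = mean activation across replicates exceeds the hit threshold derived in the earlier primary screen, cut at about 18% in these data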
Target sequence (P35372 whole entry, looked up): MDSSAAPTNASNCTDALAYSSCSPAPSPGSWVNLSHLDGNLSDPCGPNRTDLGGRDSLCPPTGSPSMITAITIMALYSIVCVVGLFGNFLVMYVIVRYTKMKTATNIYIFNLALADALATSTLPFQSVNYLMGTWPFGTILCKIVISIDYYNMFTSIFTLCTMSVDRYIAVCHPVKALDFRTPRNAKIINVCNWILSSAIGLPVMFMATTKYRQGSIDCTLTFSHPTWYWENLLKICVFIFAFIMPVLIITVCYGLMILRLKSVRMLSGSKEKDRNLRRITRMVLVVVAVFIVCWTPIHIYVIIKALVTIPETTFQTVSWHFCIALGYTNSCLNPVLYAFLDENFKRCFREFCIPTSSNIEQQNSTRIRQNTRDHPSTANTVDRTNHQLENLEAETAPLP
Target sequence (P41143 whole entry, looked up): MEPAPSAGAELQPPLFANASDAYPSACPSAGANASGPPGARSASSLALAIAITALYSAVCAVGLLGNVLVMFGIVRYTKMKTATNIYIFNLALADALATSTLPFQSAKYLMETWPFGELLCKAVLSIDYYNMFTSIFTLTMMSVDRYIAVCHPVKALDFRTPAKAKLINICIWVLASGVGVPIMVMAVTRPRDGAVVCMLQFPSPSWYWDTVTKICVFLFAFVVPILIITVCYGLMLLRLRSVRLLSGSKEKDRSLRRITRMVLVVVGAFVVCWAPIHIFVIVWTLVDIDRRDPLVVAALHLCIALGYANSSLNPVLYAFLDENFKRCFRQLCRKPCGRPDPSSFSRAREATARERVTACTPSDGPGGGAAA
Large screens that a line does not name were inactive (follow-up assays come after a bar, where shown).

Cc1cc(Nc2ccc([N+](=O)[O-])cc2)c2ccccc2n1	none
O=C(Nc1cc(Cl)ccc1Cl)c1ccc(-c2ccccc2)cc1	MC4R ag barr 9.8 | MC4R barr ag inactive | MOR-DOR barr ag inactive
CC(=O)Nc1ccc(C(/C=C/c2ccccc2)Cc2ccccc2)cc1 (centres undefined)	none (no result: MC4R ag barr, MPTP inh, ATG4B inhibitor, MC4R antag cAMP)
Cc1ccc(NC(=O)CN2C(=O)S/C(=C\c3cccn3C)C2=O)cc1	MC4R ag barr 15 | MC4R barr ag inactive | MOR-DOR barr ag inactive
CC1=C(SCCC#N)S/C(=C2\SC(C)=C(SCCC#N)S2)S1	MC4R ag barr 19 | MC4R barr ag inactive | MOR-DOR barr ag inactive
C=CCc1cc(/C=N\NC(=O)CSc2nnc(CCCc3ccc(OC)c(C)c3)o2)cc(OC)c1O	MC4R ag barr 23 | MC4R barr ag inactive | MOR-DOR barr ag inactive
CCN(CC)CCN(C(=O)CCS(=O)(=O)c1ccccc1)c1nc2c(C)cc(C)cc2s1	MC4R ag barr 12 | MC4R barr ag inactive | MOR-DOR barr ag inactive
Cc1ccc(-n2nc3c(c2NC(=O)c2cccs2)CS(=O)(=O)C3)cc1C	none
COc1ccc(C(C)=O)cc1COC(=O)c1ccc(OCc2c(C)noc2C)cc1	MC4R ag barr 16 | MC4R barr ag 9.2 | MOR-DOR barr ag inactive
Nc1ccc(C(=O)Nc2ccc(OC(F)(F)C(F)F)c(NC(=O)c3ccc(N)cc3)c2)cc1	none
Cc1nc2c(sc(=S)n2Cc2ccco2)c(=O)n1CC(=O)Nc1ccc(F)cc1	MC4R ag barr 15 | MC4R barr ag inactive | MOR-DOR barr ag inactive
COc1ccccc1NC(=O)COC(=O)c1cc2ccccc2cc1O	MC4R ag barr 17 | MC4R barr ag inactive | MOR-DOR barr ag inactive
O=C(NCc1ccccn1)C(=O)Nc1ccccc1	none
CCN(CC)CCCN1C(=O)C2=C(C1=O)C1N(C)c3ccccc3[C@@]13C[C@@H](CO)N(C(=O)CCC(=O)OC)C3=N2 (some centres undefined)	none (no result: MC4R ag barr, MPTP inh, ATG4B inhibitor, MC4R antag cAMP)
C=C1C(=O)[C@]23C[C@H]1CCC2[C@@]1(C)C(C[C@@H]3O)[C@](C)(C(=O)OC)CC[C@@H]1OC(C)=O (some centres undefined)	none (no result: MC4R ag barr, ATG4B inhibitor, MC4R antag cAMP)
Cc1ccc(/C=C2/SC(=S)N(CCCC(=O)Nc3ccc(O)cc3)C2=O)cc1	MC4R ag barr 17 | MC4R barr ag inactive | MOR-DOR barr ag inactive
Cc1ccc(/C=C/C(=O)Nc2nnc(SCc3ccc(C#N)cc3)s2)o1	MC4R ag barr 51 | MC4R barr ag inactive | MOR-DOR barr ag inactive
CSc1sc(-c2nnc(SCC(=O)Nc3ccc(Cl)cc3)n2C)c2c1C=CCC2	MC4R ag barr 16 | MC4R barr ag inactive | MOR-DOR barr ag inactive
O=C(CSc1nc2ccc([N+](=O)[O-])cc2[nH]1)NC1CCCC1	none
COC(=O)c1ccc(NC(=O)c2ccc3c(c2)OCO3)cc1	none
O=C(COC(=O)c1cc2ccccc2cc1O)Nc1cccnc1Cl	none
COc1ccccc1/C=C1\SC(=S)N(CCC(=O)Nc2cc(C)on2)C1=O	none
O=C(CSc1nc(CCC2CCCC2)nc2ccccc12)NCc1ccc2c(c1)OCO2	MC4R ag barr 20 | MC4R barr ag inactive | MOR-DOR barr ag inactive
O=C(c1ccccc1)c1ccc2nc(-c3ccc(NC(=O)c4ccccc4F)cc3)[nH]c2c1	MC4R ag barr 12 | MC4R barr ag inactive | MOR-DOR barr ag inactive
O=C(NC(=S)Nc1ccccc1Br)c1ccc2c(c1)OCO2	MC4R ag barr 11.1 | MC4R barr ag inactive | MOR-DOR barr ag inactive
CSc1nc(N)nc(SCC(=O)C(C)(C)C)c1C#N	none
O=C(Nc1ccccc1)Nc1ccc2ocnc2c1	none
COc1ccc(/C=C/C(=O)Nc2ccc(OC)cc2[N+](=O)[O-])cc1	MC4R ag barr 32 | MC4R barr ag inactive | MOR-DOR barr ag inactive
Cc1ccc(C(C)C)c(OCc2ccc(C(=O)N/N=C/c3ccc(O)c(O)c3)cc2)c1	MC4R ag barr 20 | MC4R barr ag 9.0 | MOR-DOR barr ag inactive
O=[N+]([O-])c1ccc(N=NN(CCO)CCO)cc1	none
COC(=O)c1ccc(CN2C(=O)[C@]3(OCCC=C[C@H]3C)c3cc(OC)ccc32)cc1	none (no result: MC4R ag barr, MPTP inh, ATG4B inhibitor, MC4R antag cAMP)
Brc1ccccc1Cn1nnc(-c2ccc(N3CCOCC3)cc2)n1	none (no result: MC4R ag barr, MPTP inh, ATG4B inhibitor, MC4R antag cAMP)
O=S(=O)(NCC1CCCO1)c1ccc(S(=O)(=O)N(Cc2ccc(F)cc2)C2CCCCC2)cc1 (centres undefined)	MC4R ag barr 10 | MC4R barr ag inactive | MOR-DOR barr ag inactive
COc1cc(OC)cc(-c2sc3ccc(OC)cc3c2C#CC2(N)CCCCC2)c1	MC4R ag barr 21 | MC4R barr ag 14 | MOR-DOR barr ag inactive
CC(=O)Nc1ccc(NC(=O)c2cc(-c3ccc(C)c(C)c3O)n[nH]2)cc1	MC4R ag barr 9.7 | MC4R barr ag inactive | MOR-DOR barr ag inactive
O=C(Nc1cccc(Cl)c1Cl)c1ccc(-c2ccccc2)cc1	none
CCc1ccc(C(O)c2ncc(-c3cccc(C(F)(F)F)c3)[nH]2)cc1 (centres undefined)	MC4R ag barr 13 (no result: ATG4B inhibitor) | MC4R barr ag 10 | MOR-DOR barr ag inactive
NS(=O)(=O)c1ccc(CNS(=O)(=O)c2ccc(Cl)nc2)cc1	none
CSc1ccccc1NC(=O)c1cc(C)on1	none
CC(=O)c1cccc(NC(=O)CNC(=O)c2sc3ccccc3c2Cl)c1	MC4R ag barr 19 | MC4R barr ag 24 | MOR-DOR barr ag 18
Cc1cc(-c2ccc(S(=O)(=O)N(C)Cc3ccccc3)cc2)on1	MC4R ag barr 25 | MC4R barr ag inactive | MOR-DOR barr ag inactive
C=CCc1cc(/C=N/NC(=O)CSc2nnc(CCCc3ccc(OC)cc3)o2)cc(OC)c1O	MC4R ag barr 33 | MC4R barr ag inactive | MOR-DOR barr ag inactive
O=C(OCc1cn(Cc2cccc(F)c2)nn1)N1CCOCC1	none (no result: MC4R ag barr, MPTP inh, ATG4B inhibitor, MC4R antag cAMP)
O=S(=O)(N(Cc1ccccc1)[C@@H](CO)Cc1ccccc1)N(Cc1ccccc1)[C@@H](CO)Cc1ccccc1	MC4R ag barr 13 | MC4R barr ag inactive | MOR-DOR barr ag inactive
Cc1ccc(S(=O)(=O)c2ccc(C)cc2)cc1	none
OC(CNCCc1ccc(C(F)(F)F)cc1)COC(c1ccccc1)c1ccccc1 (centres undefined)	MC4R ag barr 36.0 | MC4R barr ag 21.7 | MOR-DOR barr ag inactive
CCOc1ccc(C2=Nn3c(nnc3-c3cccnc3)SC2)cc1	none
S=C(NCCCCN(Cc1ccc(Cl)cc1)c1ccc(Br)cn1)NCCCc1cnc[nH]1	MC4R ag barr 10 (no result: ATG4B inhibitor) | MC4R barr ag 11 | MOR-DOR barr ag inactive
C=CC[C@@H](CC(=O)N[C@@H](CO)Cc1ccccc1)C(=O)N[C@@H](COC(=O)[C@@H](CC=C)CC(=O)OC(C)(C)C)Cc1c[nH]c2ccccc12	MC4R ag barr 15 | MC4R barr ag inactive | MOR-DOR barr ag inactive
CCCCNC(=O)C[C@H]1C[C@@]2(C(=O)OC)C(=C[C@H](C(C)(C)C)O[C@@H]2C)N(Cc2ccccc2)C1=O	none (no result: MC4R ag barr, MPTP inh, ATG4B inhibitor, MC4R antag cAMP)

Screening data: PubChem BioAssay, several laboratories
